High-throughput results deposited in PubChem by several laboratories.
MPTP inh – inhibitors of mitochondrial permeability transition pore; AID 602449; isolated mouse mitochondria, Ca2+ swelling absorbance, 30 min; inhibition, % at 10 µM; 360,000 tested, 1.4% active;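 active = inhibition of 50% or more, scaled per plate between neutral and stimulator controls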
procasp3 activ – procaspase-3 (human) activation | P42574 | recombinant procaspase-3 D3A, Ac-DEVD-pNA absorbance 405 nm | activation, % at 8.5 µM | 330,000 tested, 0.11% active | AID 463141;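 active = activation above the mean of all tested compounds plus 3 SD, cut at about 21% in these data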
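Test system: Procaspase-3 D3A mutant, all three cleavage aspartates alanine | Dosing: Single dose, 8.5 µM nominal compound, 0.8% DMSO | Schedule: 1 h preincubation, 2 h reaction | Technique: 405 nm absorbance of p-nitroaniline, reads at 0 and 120 min | Repeats: One well per compound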
procasp7 counter – counter-screen for procaspase-3 activators: activators of human procaspase-7; P55210; recombinant procaspase-7, Ac-DEVD-pNA absorbance 405 nm; D23A/D198A/D206A triple mutant, cannot self-cleave; scale: DMSO 0, 5 µM enzyme 100; activation, % at 8.5 µM; 330,000 tested, 0.093% active; AID 463210;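 active = percent activation above the screen-wide mean plus 3 SD, cut at about 25% in these data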
Target sequence (P55210 whole entry D23A/D198A/D206A): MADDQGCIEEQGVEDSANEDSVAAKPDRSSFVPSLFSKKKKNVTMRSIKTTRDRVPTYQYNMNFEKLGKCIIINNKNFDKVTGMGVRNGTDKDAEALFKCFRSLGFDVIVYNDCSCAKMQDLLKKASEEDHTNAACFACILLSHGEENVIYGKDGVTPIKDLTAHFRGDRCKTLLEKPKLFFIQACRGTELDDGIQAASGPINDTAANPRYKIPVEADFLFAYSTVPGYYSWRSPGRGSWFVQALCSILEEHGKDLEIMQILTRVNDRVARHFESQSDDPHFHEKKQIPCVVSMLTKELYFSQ
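Test system: Procaspase-7 triple mutant (PC-7 D3A). Also added: Ac-DEVD-pNA substrate, 400 µM as added. Schedule: 1 h enzyme–compound preincubation and 2 h substrate reaction, both 25 °C. Signal: p-Nitroaniline absorbance at 405 nm, read at 0 and 120 min. Control set: low DMSO alone, high DMSO plus 5 µM PC-7.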
GRIN3A LBD mod – modulates the human NR3A ligand-binding domain | Tm shift relative to glycine control, % at 25 µM | NR3A LBD differential scanning fluorimetry, Tm shift; 0% = protein alone, 100% = glycine-bound protein | 340,000 tested, 2.5% active | AID 1259313;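 active = melting temperature shift of at least 10% of the positive control shift, at one fixed dose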
aDG glyco act – alpha-DG glycosylation activation. 360,000 tested, 0.22% active. Pro5-aDG cells, alpha-DG glycosylation AlphaScreen (IIH6); 0% Pro5, 100% B10-LARGE cell signal. activation, % at 10 µM;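 active = activation of at least 8% versus controls, or a plate z-score of at least 8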;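 note: Pro5 are CHO cells carrying HIG-tagged alpha-DG that lacks glycosylation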
aDG glyco conf – confirmation of alpha dystroglycan glycosylation activators; shares compounds with aDG glyco act; Pro5-aDG cells, alpha-DG glycosylation, IIH6 AlphaLISA; scaled to LARGE-overexpressing B10 cells as 100%; activation, % at 10 µM (by protocol); 600 tested, 17% active;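 active = activation of at least 7% in one or more replicates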;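 note: cells exposed to compound for two days before detection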
Large screens that a line does not name were inactive (follow-up assays come after a bar, where shown). The list is not random: actives were taken first. Their share in the collection is about 3.7%.

CC(C)Oc1cccc(NC(=O)C2(C)CCCN2C(=O)C(C)C)c1 (configuration not stated)	none (no result: procasp3 activ, procasp7 counter, GRIN3A LBD mod)
CC(C)(C)[C@H]1COC(=O)[C@H](NC(=O)OCC2c3ccccc3-c3ccccc32)C/C=C\C[C@@H](CC(=O)N[C@@H](CO)Cc2ccccc2)C(=O)N1	none
CC(=O)c1ccc(N2CCN(C(=O)Nc3ccc(C(C)C)cc3)CC2)cc1	aDG glyco act 7.4 | aDG glyco conf 6.8
COc1cccc(C(=O)Cn2c(=N)n(C)c3ccccc32)c1	aDG glyco act 7.5 | aDG glyco conf 5.1
Cc1cc(C)c(S(=O)(=O)O)c(C)n1	aDG glyco act 6.9 | aDG glyco conf inactive
O=C(CN1C2=NCCCN2c2ccccc21)c1ccc([N+](=O)[O-])cc1	aDG glyco act 7.5 | aDG glyco conf inactive
O=C(O)c1cc(N=Nc2c(O)ccc3ccccc23)cc(C(=O)O)c1	none (no result: procasp3 activ, procasp7 counter)
CNc1nc(SCC(=O)Nc2ccc(Cl)c(Cl)c2)nc(N2CCOCC2)n1	none
COc1ccc(-c2ccc3c(c2)S(=O)(=O)c2cccc(C(=O)NC4CCCCC4)c2C3=O)cc1OC	aDG glyco act 71.2 | aDG glyco conf inactive
CC(Cc1ccco1)NC(=O)c1cccc(S(=O)(=O)N(C)C)c1 (configuration not stated)	none
CCNC(=O)C1CCCN(C(=O)c2ccccc2OC(F)(F)F)CC1 (configuration not stated)	none (no result: procasp3 activ, procasp7 counter, GRIN3A LBD mod)
